Values after ≈ are worked out from the molar mass of the structure shown.
Assays:
DNA gyrase = DNA gyrase (Escherichia coli, UniProt P0AES4+P0AES6); test: Inhibition of Escherichia coli DNA gyrase using fluorescence-tagged DNA by fluorescenct polarization assay; type: protein-complex assay
Procedure, shortened: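 E. coli DNA gyrase supercoiling assay. The read-out was differential binding of a fluorescence-tagged DNA to relaxed versus supercoiled DNA, giving IC50.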

Haemophilus influenzae = test: Antimicrobial activity against Haemophilus influenzae by broth microdilution method; type: functional
Procedure, shortened: (§1)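 Broth microdilution following CLSI guidelines. Values under 12.5 μM are averages of three or more replicates.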

Staphylococcus aureus [1] = test: Antimicrobial activity against methicillin-sensitive Staphylococcus aureus by broth microdilution method in presence of 50% human serum; type: functional
Procedure, shortened: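 CLSI broth microdilution against methicillin-sensitive S. aureus, run with 50% human serum added to the medium to reflect plasma protein binding. Values under 12.5 μM are averages of three or more replicates.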

Streptococcus pneumoniae [2] = test: Antimicrobial activity against Streptococcus pneumoniae by broth microdilution method; type: functional; procedure, shortened: as §1
Staphylococcus aureus [3] = test: Antimicrobial activity against methicillin-sensitive Staphylococcus aureus by broth microdilution method; type: functional; procedure, shortened: as §1
Staphylococcus aureus [4] = test: Antimicrobial activity against methicillin-resistant and quinolone-resistant Staphylococcus aureus by broth microdilution method; type: functional; procedure, shortened: as §1
Streptococcus pyogenes = test: Antimicrobial activity against Streptococcus pyogenes by broth microdilution method; type: functional; procedure, shortened: as §1
Escherichia coli [5] = test: Antimicrobial activity against Escherichia coli by broth microdilution method; type: functional; procedure, shortened: as §1
[6] = Fraction unbound in human plasma at 10 uM after 16 hrs by LC-MS/MS analysis; type: ADME, cell-free
Procedure, shortened: (§2)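 Compound at 10 μM in human, rat or mouse plasma, equilibrium dialysis against buffer at 37 °C for 16 h. Buffer and plasma concentrations measured by LC-MS/MS, and the free fraction taken from their ratio.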

Escherichia coli [7] = test: Antimicrobial activity against tolC-deficient Escherichia coli by broth microdilution method; type: functional; procedure, shortened: as §1
[8] = Solubility of the compound; type: physicochemical
Streptococcus pneumoniae [9] = test: Antimicrobial activity against Streptococcus pneumoniae 2485 harboring GyrA S81F mutant, GyrB D160E/T329A mutant and ParC S79F mutant by broth microdilution method; type: functional
Streptococcus pneumoniae [10] = test: Antimicrobial activity against wild-type Streptococcus pneumoniae 548 by broth microdilution method; type: functional; procedure, shortened: as §1
Staphylococcus aureus [11] = test: Antimicrobial activity against wild-type Staphylococcus aureus 516 by broth microdilution method; type: functional; procedure, shortened: as §1
Staphylococcus aureus [12] = test: Antimicrobial activity against Staphylococcus aureus 2792 harboring wild-type GyrA and GyrB R144A mutant by broth microdilution method; type: functional
Staphylococcus aureus [13] = test: Antimicrobial activity against Staphylococcus aureus 2375 harboring GyrA S84L mutant, GyrB R144A mutant and ParC S80Y/E84G/V693M mutant and ParE N141S mutant by broth microdilution method; type: functional
Streptococcus pneumoniae [14] = test: Antimicrobial activity against Streptococcus pneumoniae 2800 harboring GyrB K143I/T172A mutant by broth microdilution method; type: functional
[15] = Fraction unbound in mouse plasma at 10 uM after 16 hrs by LC-MS/MS analysis; type: ADME, cell-free; procedure, shortened: as §2
[16] = Clearance in rat at 3 mg/kg, iv or at 10 mg/kg, po by LC-MS/MS method; type: ADME, organism-based; settings: in vivo
Procedure, shortened: (§3)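 Male mice (CD-1) or male Wistar Hannover rats, three per experiment, given a 15 min iv infusion at 3 mg/kg or oral dosing at 10 mg/kg. Vehicle was DMA:TEG:saline 40/40/20 for mice and meglumine/cyclodextrin for rats. Serial jugular blood was taken over 0–24 h, plasma analysed by LC-MS/MS, and a noncompartmental analysis used. Mean values are given.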

[17] = Bioavailability in mouse at 3 mg/kg, iv or at 10 mg/kg, po by LC-MS/MS method; type: ADME, organism-based; settings: in vivo; procedure, shortened: as §3
[18] = Clearance in mouse at 3 mg/kg, iv or at 10 mg/kg, po by LC-MS/MS method; type: ADME, organism-based; settings: in vivo; procedure, shortened: as §3
[19] = Fraction unbound in rat plasma at 10 uM after 16 hrs by LC-MS/MS analysis; type: ADME, cell-free; procedure, shortened: as §2
[20] = Bioavailability in rat at 3 mg/kg, iv or at 10 mg/kg, po by LC-MS/MS method; type: ADME, organism-based; settings: in vivo; procedure, shortened: as §3

Structure (SMILES)	IC50 (DNA gyrase) [nM]	MIC (Haemophilus influenzae) [µM]	MIC (Staphylococcus aureus [1]) [µM]	MIC (Streptococcus pneumoniae [2]) [µM]	MIC (Staphylococcus aureus [3]) [µM]	MIC (Staphylococcus aureus [4]) [µM]	MIC (Streptococcus pyogenes) [µM]	MIC (Escherichia coli [5]) [µM]	fraction unbound at 16 h, 10 µM [6]	MIC (Escherichia coli [7]) [µM]	solubility [8] [µM]	also measured
Cc1noc2c(F)c3c(cc12)CC1(C(=O)NC(=O)NC1=O)C1C(C)CC(C)CN31 (racemic)	340	> 200	50	100 (≈ 40 µg/mL)	25 (≈ 10 µg/mL)	25 (≈ 10 µg/mL)	200 (≈ 80.1 µg/mL)	50 (≈ 20 µg/mL)	< 0.01	6.2 (≈ 2.48 µg/mL)	< 1	–
CC1CN2c3c(cc4c(C5CC5)noc4c3F)CC3(C(=O)NC(=O)NC3=O)C2C(C)O1 (racemic)	340	3.1 (≈ 1.33 µg/mL)	–	25 (≈ 10.7 µg/mL)	1.6 (≈ 0.685 µg/mL)	12 (≈ 5.14 µg/mL)	6.2 (≈ 2.66 µg/mL)	100 (≈ 42.8 µg/mL)	0.052	≤ 0.2	29 (≈ 12.4 µg/mL)	–
CO[C@@H]1[C@@H](OC(N)=O)[C@@H](O)[C@H](Oc2ccc3c(O)c(NC(=O)c4ccc(O)c(CC=C(C)C)c4)c(=O)oc3c2C)OC1(C)C [NOVOBIOCIN]	–	–	–	–	–	–	–	–	–	–	–	MIC (Streptococcus pneumoniae [9]): 0.13 µg/mL (≈ 0.212 µM); MIC (Streptococcus pneumoniae [10]): 1 µg/mL (≈ 1.63 µM); MIC (Staphylococcus aureus [11]): 0.13 µg/mL (≈ 0.212 µM); MIC (Staphylococcus aureus [12]): 32 µg/mL (≈ 52.2 µM); MIC (Staphylococcus aureus [13]): 4.3 µg/mL (≈ 7.02 µM); MIC (Streptococcus pneumoniae [14]): > 16 µg/mL
Cc1noc2c(F)c3c(cc12)CC1(C(=O)NC(=O)NC1=O)[C@@H]1[C@@H](C)O[C@@H](C)CN31	> 83000	> 200	–	> 200	> 200	> 200	–	> 200	0.035	50 (≈ 20.1 µg/mL)	> 1000	–
Cc1noc2c(F)c3c(cc12)CC1(C(=O)NC(=O)NC1=O)[C@H]1[C@H](C)O[C@@H](C)CN31	26000	200 (≈ 80.5 µg/mL)	–	> 200	> 200	> 200	> 200	> 200	0.051	12 (≈ 4.83 µg/mL)	340 (≈ 137 µg/mL)	–
Cc1noc2c(F)c3c(cc12)CC1(C(=O)NC(=O)NC1=O)[C@@H]1[C@@H](C)O[C@H](C)CN31	13000	25 (≈ 10.1 µg/mL)	–	100 (≈ 40.2 µg/mL)	25 (≈ 10.1 µg/mL)	50 (≈ 20.1 µg/mL)	200 (≈ 80.5 µg/mL)	> 200	0.082	1.6 (≈ 0.644 µg/mL)	190 (≈ 76.5 µg/mL)	–
C[C@@H]1CN2c3c(cc4c(C(F)(F)F)noc4c3F)CC3(C(=O)NC(=O)NC3=O)[C@H]2[C@H](C)O1	610	1.6 (≈ 0.73 µg/mL)	100	12 (≈ 5.48 µg/mL)	0.78 (≈ 0.356 µg/mL)	1.6 (≈ 0.73 µg/mL)	3.1 (≈ 1.41 µg/mL)	25 (≈ 11.4 µg/mL)	< 0.01	≤ 0.2	53 (≈ 24.2 µg/mL)	fraction unbound at 16 h, 10 µM [15]: 0.078; clearance [16]: 2.3 mL/min/kg; bioavailability [17]: 63%; clearance [18]: 46 mL/min/kg; fraction unbound at 16 h, 10 µM [19]: 0.078; bioavailability [20]: 60%
C[C@@H]1CN2c3c(cc4c(Cl)noc4c3F)CC3(C(=O)NC(=O)NC3=O)[C@H]2[C@H](C)O1	210	25 (≈ 10.6 µg/mL)	12	12 (≈ 5.07 µg/mL)	0.39 (≈ 0.165 µg/mL)	0.78 (≈ 0.33 µg/mL)	6.2 (≈ 2.62 µg/mL)	25 (≈ 10.6 µg/mL)	< 0.01	6.2 (≈ 2.62 µg/mL)	> 1000	–
CC1CN2c3c(cc4c(C(C)(C)C)noc4c3F)CC3(C(=O)NC(=O)NC3=O)C2C(C)O1 (racemic)	4000	200 (≈ 88.9 µg/mL)	–	200 (≈ 88.9 µg/mL)	18 (≈ 8 µg/mL)	18 (≈ 8 µg/mL)	50 (≈ 22.2 µg/mL)	> 200	0.042	3.1 (≈ 1.38 µg/mL)	770 (≈ 342 µg/mL)	–

— ChEMBL document CHEMBL3352584, “Novel DNA gyrase inhibiting spiropyrimidinetriones with a benzisoxazole scaffold: SAR and in vivo characterization” (J Med Chem, 2014)
